Test results reported in ChEMBL document CHEMBL1154981, “Chemical constituents from the leaves and stems of Schisandra rubriflora” (J Nat Prod, 2010).
In brackets after ≈: the same amount, converted by molar mass.

Experiments:
HepG2 = assay: Cytotoxicity against human HepG2 cells after 48 hrs by SRB assay; assay type: functional, cell-based; details: HepG2, 48 h
[1] = Selectivity index, ratio of antiviral activity against HIV1-infected human C8166 cells over cytotoxicity against human C8166 cells; assay type: toxicity, cell-based; details: uninfected and HIV-1-infected, read-out: Selectivity Index
K562 = assay: Cytotoxicity against human K562 cells after 48 hrs by SRB assay; assay type: functional, cell-based; details: K562, 48 h
[2] = system: Human immunodeficiency virus 1; assay: Antiviral activity against HIV1-infected human C8166 cells; assay type: functional, organism-based; details: Human immunodeficiency virus 1, C8166
In short: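 Protection of C8166 cells from HIV-1 cytopathic effects, read as EC50. Run alongside the cytotoxicity measurement, with AZT as positive control.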

[3] = Cytotoxicity against human C8166 cells by MTT assay; assay type: cell-based
In short: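 Uninfected C8166 cells scored for viability by MTT, giving CC50. Run in parallel with the HIV-1 cytopathic-effect assay, with AZT as reference.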

Row | SMILES | EC50 [2] | IC50 (HepG2) | selectivity ratio [1] | IC50 (K562) | CC50 [3]
1 | CC1=C[C@H]([C@H]2O[C@]34C(=CC[C@@H]3[C@@H]2C)[C@@H]2[C@H](O)C[C@H]3C(C)(C)O[C@@H]5CC(=O)O[C@@]53C[C@@]2(O)C[C@@H]4O)OC1=O [SCHIRUBRIDILACTONE F] | 50.1 µg/mL (≈ 97 µM) | > 5 µg/mL | 3.5 | > 5 µg/mL | 
2 | Cc1cn([C@H]2C[C@H](N=[N+]=[N-])[C@@H](CO)O2)c(=O)[nH]c1=O [ZIDOVUDINE] |  |  |  |  | > 200 µg/mL
3 | CC1(C)O[C@@H]2CC(=O)O[C@@]23C[C@]24CC[C@]5(C)C(=O)[C@](C)(O)[C@]6(O)[C@H]7OC(=O)[C@](C)(O)[C@H]7O[C@@](O2)(C(=O)C4=CC[C@@H]13)[C@@H]65 [SCHIRUBRIDILACTONE E] | 66.8 µg/mL (≈ 116 µM) | > 5 µg/mL | 3.1 | > 5 µg/mL | 

Now from value to compound, other results behind:

Row | EC50 [2] | SMILES | IC50 (HepG2) | selectivity ratio [1] | IC50 (K562) | CC50 [3]
4 | 30.1 µg/mL (≈ 52.2 µM) | C[C@@H]1C(=O)O[C@H]2[C@@H]1O[C@]13O[C@@]4(CC[C@]5(C)C(=O)[C@](C)(O)[C@@]2(O)[C@H]15)C[C@]12OC(=O)C[C@H]1OC(C)(C)[C@@H]2[C@@H](O)C[C@H]4C3=O [SCHIRUBRIDILACTONE A] | > 5 µg/mL | 5.1 | > 5 µg/mL | 
5 | 80.8 µg/mL (≈ 149 µM) | C[C@@H]1C(=O)O[C@H]2[C@@H]1O[C@]13O[C@@]4(CC[C@]5(C)C(=O)[C@@H](C)[C@H]2[C@H]15)C[C@]12OC(=O)C[C@H]1OC(C)(C)[C@@H]2C[C@@H]1O[C@@]14C3=O [SCHIRUBRIDILACTONE D] | > 5 µg/mL | 2.2 | > 5 µg/mL | 
6 | 14.3 µg/mL (≈ 25.5 µM) | C[C@@H]1C(=O)[C@@]2(C)CC[C@]34C[C@]56OC(=O)C[C@H]5O[C@@](C)(CO)[C@@H]6CC[C@@]3(O)C(=O)[C@@]3(O[C@]5(C[C@H](C)C(=O)O5)[C@@H]1[C@H]32)O4 [SCHIRUBRIDILACTONE C] |  | 8.7 |  | 
7 | 15.2 µg/mL (≈ 28 µM) | C/C(=C/[C@H]1O[C@]23O[C@@]4(CC[C@]5(C)C(=O)[C@](C)(O)[C@H]1[C@H]25)C[C@]12OC(=O)C[C@H]1OC(C)(C)[C@@H]2CC=C4C3=O)C(=O)O [SCHIRUBRIDILACTONE B] | > 5 µg/mL | 9 | > 5 µg/mL | 
